From ChEMBL document CHEMBL2412978, “Effect of ring-constrained phenylpropyloxyethylamines on sigma receptors” (Bioorg Med Chem, 2013)
The source made the active and inactive calls. The calls are words filed in the database; no cut-off is given here.

What was measured:
[1] = Displacement of [3H]di-o-tolylguanidine from sigma 2 receptor in rat brain homogenates after 120 mins by liquid scintillation counting; assay type: tissue-based
Rattus norvegicus = species: Rattus norvegicus; experiment: Selectivity ratio of Ki for sigma 2 receptor in rat brain homogenates to Ki for sigma 1 receptor in rat brain homogenates; assay type: tissue-based
Mus musculus [2] = experiment: Anticonvulsant activity in Swiss Webster mouse assessed as reversal of cocaine-induced loss of righting reflexes at 30 mg/kg, ip administered 15 mins before cocaine challenge measured after 30 mins; assay type: functional, organism-based; parameters: dose 30 mg/kg
Procedure, shortened: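 Male Swiss Webster mice, n = 10/group, given test compound ip (0, 1, 10 or 30 mg/kg) 15 min before a convulsive dose of cocaine (70 mg/kg ip). Animals observed for convulsions for 30 min after cocaine injection. Groups compared by Fisher's exact test.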

[3] = target: Kappa-type opioid receptor (Homo sapiens, UniProt P41145); experiment: Displacement of [3H]U69,593 from human kappa opioid receptor expressed in CHO cells after 120 mins by liquid scintillation counting; assay type: cell-based
Kappa-type opioid receptor, sequence (P41145 whole entry): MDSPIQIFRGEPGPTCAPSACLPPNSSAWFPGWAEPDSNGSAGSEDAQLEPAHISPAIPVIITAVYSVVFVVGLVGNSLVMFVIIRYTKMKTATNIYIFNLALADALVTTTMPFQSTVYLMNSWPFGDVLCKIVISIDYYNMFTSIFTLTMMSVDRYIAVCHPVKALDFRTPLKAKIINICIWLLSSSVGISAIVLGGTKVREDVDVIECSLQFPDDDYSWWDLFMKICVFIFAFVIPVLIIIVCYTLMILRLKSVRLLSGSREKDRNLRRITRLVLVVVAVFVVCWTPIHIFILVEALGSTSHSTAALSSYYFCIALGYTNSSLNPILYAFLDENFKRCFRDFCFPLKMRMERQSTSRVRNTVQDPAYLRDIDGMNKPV
Procedure, shortened: (§1)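 Membranes from CHO cells stably expressing human μ, δ or κ opioid receptor. Radioligands: μ 1.3 nM [3H]DAMGO, δ 1.2 nM [3H]DPDPE, κ 1.7 nM [3H]U69,593; nonspecific with 1 μM of the matching unlabelled ligand.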

Mus musculus [4] = experiment: Anticonvulsant activity in ip dosed Swiss Webster mouse assessed as reversal of cocaine-induced loss of righting reflexes administered 15 mins before cocaine challenge measured after 30 mins; assay type: functional, organism-based
Procedure, shortened: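 Male Swiss Webster mice, n = 10 per group, given test compound ip (0–30 mg/kg range across doses including vehicle 0) 15 min before convulsive cocaine 70 mg/kg ip. Animals watched 30 min after cocaine for occurrence of convulsions; groups compared by Fisher's exact test.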

Mu-type opioid receptor = Mu-type opioid receptor (Homo sapiens, UniProt P35372); experiment: Displacement of [3H]DAMGO from human mu opioid receptor expressed in CHO cells after 120 mins by liquid scintillation counting; assay type: cell-based; procedure, shortened: as §1
Mu-type opioid receptor, sequence (P35372 whole entry): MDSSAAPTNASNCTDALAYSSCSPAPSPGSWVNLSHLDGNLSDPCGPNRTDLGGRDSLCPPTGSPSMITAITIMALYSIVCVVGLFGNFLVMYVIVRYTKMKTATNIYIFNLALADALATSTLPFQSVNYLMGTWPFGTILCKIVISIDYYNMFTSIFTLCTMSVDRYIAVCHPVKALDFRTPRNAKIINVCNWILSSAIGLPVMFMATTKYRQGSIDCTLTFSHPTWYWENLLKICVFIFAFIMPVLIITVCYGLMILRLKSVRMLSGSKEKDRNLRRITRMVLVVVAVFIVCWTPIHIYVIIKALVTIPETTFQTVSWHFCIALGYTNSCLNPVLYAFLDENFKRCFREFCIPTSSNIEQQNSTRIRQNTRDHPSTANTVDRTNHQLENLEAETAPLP

| Compound | Ki [1] | Ratio Ki (Rattus norvegicus) | Activity (Mus musculus [2]) | Ki [3] | Activity (Mus musculus [4]) | Ki (Mu-type opioid receptor) |
| --- | --- | --- | --- | --- | --- | --- |
| CN(CCCc1ccccc1)[C@H]1CCCC[C@@H]1OCCCc1ccccc1 (racemic) | > 10000 nM |  |  |  |  |  |
| CN(C)[C@H]1CCCC[C@@H]1OCCCc1ccccc1 (relative stereo) | 3800 nM | 65 |  |  |  |  |
| CN(C)[C@H]1CCCC[C@@H]1OC/C=C/c1ccccc1 (relative stereo) | 1100 nM | 240 |  |  |  |  |
| CN(CCc1ccccc1)[C@H]1CCCC[C@@H]1O (relative stereo) | 220 nM | 2 | Active |  |  |  |
| CN(CCc1ccccc1)[C@H]1CCCC[C@@H]1OCCCc1ccccc1 (relative stereo) | 570 nM | 7 |  | 21000 nM |  |  |
| CN(CCCc1ccccc1)[C@H]1CCCC[C@@H]1O (relative stereo) | 6.7 nM | 0.4 |  |  | Dose-dependent effect | > 10000 nM |
| c1ccc(CCN2CCCCC2)cc1 [1-PHENETHYLPIPERIDINE] | 140 nM | 5 |  |  |  |  |
